Activity calls are given as the source filed them. No cut-off for these calls is given here.
What was measured:
Estrogen receptor beta [1] = target: T1, Estrogen receptor beta (Homo sapiens, UniProt Q92731); test: Displacement of [3H]-estradiol from human full-length ERbeta after 18 to 24 hrs by competitive radiometric binding assay relative to estradiol
HepG2 = test: Agonist activity at ERalpha (unknown origin) harboring N-terminal AF1 domain deleted mutant expressed in human HepG2 cells assessed as transcriptional activation after 24 hrs by ERE-luciferase reporter gene assay; format: cell-based
Estrogen receptor beta [2] = target: T1, Estrogen receptor beta; test: Agonist activity at ERbeta (unknown origin) expressed in human HepG2 cells assessed as transcriptional activation after 24 hrs by ERE-luciferase reporter gene assay relative to 17beta-estradiol; format: cell-based
Method in brief: (§1)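 HepG2 cells were cotransfected with a 3×ERE-luciferase reporter (10 μg) plus an ERα or ERβ expression vector (1.6 μg) per 10 cm dish. The next day they were replated at 20 000 cells/well in phenol red-free medium with 10% charcoal-dextran-stripped FBS and held overnight. Cells were then dosed over a 12-point range of 10 μM to 100 pM. Luciferase was read after 24 h, with DMSO set as 0% and the top of the E2 curve as 100%.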

Homo sapiens = species on record: Homo sapiens; test: Selectivity ratio of RBA for human full length ERbeta to RBA for human full-length ERalpha
[3] = target: T2, Estrogen receptor (Homo sapiens) (UniProt P03372); test: Displacement of [3H]-estradiol from human full-length ERalpha after 18 to 24 hrs by competitive radiometric binding assay relative to estradiol
T2 sequence (whole entry): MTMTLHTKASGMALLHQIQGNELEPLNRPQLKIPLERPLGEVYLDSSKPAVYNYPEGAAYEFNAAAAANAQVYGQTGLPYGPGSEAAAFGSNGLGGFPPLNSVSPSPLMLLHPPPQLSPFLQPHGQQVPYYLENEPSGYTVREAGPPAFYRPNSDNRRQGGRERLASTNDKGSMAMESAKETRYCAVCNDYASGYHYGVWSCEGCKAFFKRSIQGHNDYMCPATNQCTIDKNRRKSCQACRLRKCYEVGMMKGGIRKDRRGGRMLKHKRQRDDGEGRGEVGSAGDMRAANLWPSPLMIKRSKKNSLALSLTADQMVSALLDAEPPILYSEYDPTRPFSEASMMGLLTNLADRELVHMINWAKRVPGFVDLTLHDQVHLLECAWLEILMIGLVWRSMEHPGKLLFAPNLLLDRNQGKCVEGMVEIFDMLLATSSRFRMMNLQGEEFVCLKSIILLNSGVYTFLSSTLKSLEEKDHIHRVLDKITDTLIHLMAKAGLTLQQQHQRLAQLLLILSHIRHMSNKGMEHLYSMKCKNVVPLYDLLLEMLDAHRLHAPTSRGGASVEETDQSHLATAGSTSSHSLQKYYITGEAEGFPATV

Estrogen receptor beta [4] = target: T1, Estrogen receptor beta; test: Antagonist activity at ERbeta (unknown origin) expressed in human HepG2 cells assessed as inhibition of 17beta-estradiol-induced transcriptional activation after 24 hrs by ERE-luciferase reporter gene assay; format: cell-based
Method in brief: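 ERβ-transfected, steroid-deprived HepG2 cells carrying a 3×ERE-luciferase reporter were co-treated with 10 nM estradiol and test ligand over a range of 10 μM to 100 pM. Luciferase was read after 24 h, with each plate normalized to DMSO (0%) and the maximal E2 response (100%). IC50 and % efficacy were derived from the dose curves.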

[5] = target: T2, Estrogen receptor (Homo sapiens); test: Antagonist activity at ERalpha (unknown origin) expressed in human HepG2 cells assessed as inhibition of transcriptional activation after 24 hrs by ERE-luciferase reporter gene assay relative to 17beta-estradiol; format: cell-based
Method in brief: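 Antagonist mode used HepG2 cells cotransfected with a 3×ERE-luciferase reporter plus an ERα expression vector and steroid-deprived in phenol red-free medium with 10% charcoal-dextran-stripped FBS. Cells received 10 nM estradiol together with increasing compound concentrations across a 10 μM to 100 pM dose curve. Luciferase was measured after 24 h and normalized to DMSO (0%) and the top of the E2 curve (100%).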

[6] = target: T2, Estrogen receptor (Homo sapiens); test: Agonist activity at ERalpha (unknown origin) expressed in human HepG2 cells assessed as transcriptional activation after 24 hrs by ERE-luciferase reporter gene assay relative to 17beta-estradiol; format: cell-based; method in brief: as §1
Estrogen receptor = target: T3, Estrogen receptor (Homo sapiens, UniProt P03372); test: Agonist activity at ERalpha (unknown origin) expressed in human HepG2 cells assessed as transcriptional activation after 24 hrs by ERE-luciferase reporter gene assay; format: cell-based
T3 sequence (P03372 whole entry): T2 sequence (whole entry)
Method in brief: (§2)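 HepG2 cells were grown in DMEM with 10% FBS and transfected with a 3×ERE-luciferase reporter plus an ERα or ERβ expression vector. The next day cells were moved to phenol red-free medium with 10% charcoal-dextran-stripped FBS, plated at 20 000 cells/well and left overnight. Ligand was then added as a 12-point dose curve from 10 μM to 100 pM. Luciferase was read after 24 h, normalized to DMSO as 0% and the top of the E2 curve as 100%.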

Estrogen receptor beta [7] = target: T1, Estrogen receptor beta; test: Agonist activity at ERbeta (unknown origin) expressed in human HepG2 cells assessed as transcriptional activation after 24 hrs by ERE-luciferase reporter gene assay; format: cell-based; method in brief: as §2

T1 sequence (Q92731 whole entry, the tested form may be a part): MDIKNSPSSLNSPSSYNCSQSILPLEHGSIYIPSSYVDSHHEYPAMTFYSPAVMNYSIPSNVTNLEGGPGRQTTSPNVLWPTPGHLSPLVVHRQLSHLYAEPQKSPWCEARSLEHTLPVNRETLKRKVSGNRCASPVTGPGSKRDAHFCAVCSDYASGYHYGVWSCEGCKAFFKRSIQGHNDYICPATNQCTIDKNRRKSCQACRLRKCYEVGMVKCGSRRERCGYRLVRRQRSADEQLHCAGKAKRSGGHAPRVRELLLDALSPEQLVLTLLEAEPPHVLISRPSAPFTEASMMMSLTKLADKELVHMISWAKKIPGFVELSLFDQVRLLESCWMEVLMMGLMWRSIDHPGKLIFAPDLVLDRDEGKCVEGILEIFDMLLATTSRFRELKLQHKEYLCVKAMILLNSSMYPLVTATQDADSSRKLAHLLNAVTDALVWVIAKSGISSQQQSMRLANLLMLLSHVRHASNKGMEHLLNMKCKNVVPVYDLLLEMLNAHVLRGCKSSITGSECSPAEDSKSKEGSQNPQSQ

RBA (Estrogen receptor beta [1]) | Efficacy (Estrogen receptor beta [2]) | Selectivity ratio (Homo sapiens) | RBA [3] | IC50 (Estrogen receptor beta [4]) | Efficacy [5] | Efficacy [6] | EC50 (Estrogen receptor) | EC50 (Estrogen receptor beta [7]) | SMILES | Activity (HepG2)
20.1% | 7% | 2 | 10% | 45 nM | – | – | – | – | Cc1ccc(N=C(c2ccc(O)cc2)c2ccc(O)cc2)cc1 | inactive
45.6% | 10% | 2.3 | 19.7% | 7 nM | 113% | 114% | 2 nM | – | Oc1ccc(C(=Nc2ccc(F)cc2)c2ccc(O)cc2)cc1 | inactive
116% | 8% | 2.8 | 40.6% | 6 nM | 149% | 103% | 7 nM | – | Cc1ccccc1N=C(c1ccc(O)cc1)c1ccc(O)cc1 | inactive
17.1% | 20% | 1.9 | 9.12% | 241 nM | 122% | 103% | 16 nM | 10900 nM | Cc1ccc(/N=C(\c2ccc(O)cc2)c2ccc(O)cc2O)cc1 | inactive
97% | 37% | 1.5 | 62.8% | 19 nM | 83% | 104% | 1 nM | – | Oc1ccc(C(=Nc2ccccc2Cl)c2ccc(O)cc2)cc1 | inactive
77.9% | 54% | 0.8 | 96.7% | 6 nM | 136% | 113% | 0.1 nM | – | Oc1ccc(/C(=N\c2ccccc2Cl)c2ccc(O)cc2O)cc1 | inactive
139% | 3% | 4.2 | 33.4% | 24 nM | 104% | 89% | 23 nM | – | Oc1ccc(C(=Nc2cccc(C(F)(F)F)c2)c2ccc(O)cc2)cc1 | inactive
39.2% | – | 3.2 | 11.9% | – | – | – | – | – | COc1ccc(/C(=N\c2ccc(O)cc2)c2ccc(O)cc2O)cc1 | –
< 3% | – | – | < 3% | – | – | – | – | – | C/C(=N\c1ccc(O)cc1)c1ccc(O)cc1 | –
1.23% | 51% | 0.5 | 2.25% | 417 nM | 108% | 97% | 7 nM | – | Oc1ccc(/N=C(\c2ccc(O)cc2)c2ccc(O)cc2O)cc1 | inactive
72.1% | 11% | 2.6 | 28.2% | 28 nM | 95% | 100% | 57 nM | – | Oc1ccc(/C(=N\c2cccc(C(F)(F)F)c2)c2ccc(O)cc2O)cc1 | inactive
94.1% | 11% | 2.3 | 41.5% | 6 nM | 128% | 105% | 1 nM | – | Oc1ccc(C(=Nc2ccc(Br)cc2)c2ccc(O)cc2)cc1 | inactive

The remaining lines, values behind:

SMILES | RBA (Estrogen receptor beta [1]) | Efficacy (Estrogen receptor beta [2]) | Selectivity ratio (Homo sapiens) | RBA [3] | IC50 (Estrogen receptor beta [4]) | Efficacy [5] | Efficacy [6] | EC50 (Estrogen receptor) | EC50 (Estrogen receptor beta [7]) | Activity (HepG2)
Cc1cccc(C)c1N=C(c1ccc(O)cc1)c1ccc(O)cc1 | 2.91% | – | 1.9 | 1.56% | – | – | – | – | – | –
COc1ccc(/N=C(\c2ccccc2)c2ccc(O)cc2O)cc1 | 5.55% | – | 0.49 | 11.3% | – | – | – | – | – | –
Oc1ccc(/C(=N\c2ccc(Br)cc2)c2ccc(O)cc2O)cc1 | 70.3% | 24% | 1.1 | 64.6% | 100 nM | 111% | 113% | 9 nM | 12500 nM | inactive
Cc1ccccc1/N=C(\c1ccc(O)cc1)c1ccc(O)cc1O | 45.1% | 31% | 0.9 | 53.3% | 16 nM | 100% | 111% | – | 2 nM | inactive
Oc1ccc(/C(=N\c2cccc(Cl)c2)c2ccc(O)cc2O)cc1 | 61.6% | 15% | 1.6 | 37.6% | 67 nM | 118% | 117% | 15 nM | – | inactive
Oc1ccc(N=C(c2ccc(O)cc2)c2ccc(O)cc2)cc1 | 0.99% | 16% | 0.5 | 1.86% | 300 nM | 111% | 95% | 14 nM | 332 nM | inactive
Cc1cccc(N=C(c2ccc(O)cc2)c2ccc(O)cc2)c1 | 69.2% | 13% | 5.2 | 13.2% | 41 nM | 93% | 109% | 5 nM | – | inactive
Oc1ccc(/C(=N\c2ccccc2)c2ccc(O)cc2O)cc1 | 18.5% | 25% | 1.3 | 14.6% | 6 nM | 134% | 102% | 7 nM | 628 nM | –
Oc1ccc(/C(=N\c2ccc(F)cc2)c2ccc(O)cc2O)cc1 | 27.7% | 23% | 1.3 | 21.1% | 139 nM | 124% | 108% | 10 nM | – | inactive
Oc1ccc(C(=Nc2cccc(Cl)c2)c2ccc(O)cc2)cc1 | 114% | 10% | 2.5 | 41.8% | 16 nM | 109% | 102% | 10 nM | – | inactive
Oc1ccc(/N=C/c2ccccc2O)cc1 | < 3% | – | – | < 3% | – | – | – | – | – | –
Cc1cccc(/N=C(\c2ccc(O)cc2)c2ccc(O)cc2O)c1 | 38.1% | 9% | 2.5 | 15.3% | 51 nM | 101% | 95% | 14 nM | – | inactive
COc1ccc(/N=C(\c2ccc(O)cc2)c2ccc(O)cc2O)cc1 | 5.33% | 38% | 0.5 | 10.5% | – | 102% | 102% | 17 nM | 276 nM | –
Oc1ccc(C(=Nc2ccccc2)c2ccc(O)cc2)cc1 | 31.5% | 34% | 2.2 | 14.1% | 13 nM | 126% | 110% | 3 nM | – | –
Oc1ccc(C(=Nc2ccc(Cl)cc2)c2ccc(O)cc2)cc1 | 127% | 9% | 2.6 | 49.2% | 9 nM | 138% | 114% | 2 nM | – | inactive
COc1ccc(N=C(c2ccc(O)cc2)c2ccc(O)cc2)cc1 | 3.98% | – | 0.9 | 4.41% | – | – | – | – | – | –

— ChEMBL document CHEMBL3232883, “Triaryl-substituted Schiff bases are high-affinity subtype-selective ligands for the estrogen receptor” (J Med Chem, 2014)
